Experimental data as given in ChEMBL document CHEMBL3734698, “1H-Pyrazolo[3,4-g]hexahydro-isoquinolines as potent GR antagonists with reduced hERG inhibition and an improved pharmacokinetic profile” (Bioorg Med Chem Lett, 2015).
Activity calls are given as the source filed them. No cut-off for these calls is given here.

Key:
Glucocorticoid receptor [1] = target: T1, Glucocorticoid receptor (Homo sapiens, UniProt P04150); assay: Antagonist activity at glucocorticoid receptor in human HepG2 cells assessed as inhibition of glucocorticoid-induced TAT activity after 24 hrs; type: cell-based
T1 sequence (P04150 whole entry): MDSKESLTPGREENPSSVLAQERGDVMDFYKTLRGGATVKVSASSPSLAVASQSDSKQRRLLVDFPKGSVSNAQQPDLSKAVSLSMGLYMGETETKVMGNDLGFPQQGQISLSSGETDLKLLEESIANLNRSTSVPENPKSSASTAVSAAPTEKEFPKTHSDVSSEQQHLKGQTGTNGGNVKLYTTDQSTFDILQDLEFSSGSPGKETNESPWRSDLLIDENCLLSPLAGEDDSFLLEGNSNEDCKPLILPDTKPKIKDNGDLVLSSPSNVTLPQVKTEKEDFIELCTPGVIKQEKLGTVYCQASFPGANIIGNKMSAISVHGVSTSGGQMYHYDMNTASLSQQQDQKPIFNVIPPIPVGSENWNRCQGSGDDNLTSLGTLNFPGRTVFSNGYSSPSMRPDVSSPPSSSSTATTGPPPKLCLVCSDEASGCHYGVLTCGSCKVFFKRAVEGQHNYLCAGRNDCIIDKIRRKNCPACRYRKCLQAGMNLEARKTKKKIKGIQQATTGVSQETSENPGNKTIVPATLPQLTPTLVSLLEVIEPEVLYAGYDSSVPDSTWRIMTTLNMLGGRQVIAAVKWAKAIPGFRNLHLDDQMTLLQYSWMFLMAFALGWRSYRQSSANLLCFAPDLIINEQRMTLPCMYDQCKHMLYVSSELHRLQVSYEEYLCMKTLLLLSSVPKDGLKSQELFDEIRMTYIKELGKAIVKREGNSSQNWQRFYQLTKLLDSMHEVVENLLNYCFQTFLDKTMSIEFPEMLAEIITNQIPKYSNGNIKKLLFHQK

hERG (KCNH2) [2] = target: T2, hERG (KCNH2) (Homo sapiens, UniProt Q12809); assay: Inhibition of human ERG at 1 uM by patch clamp technique
hERG (KCNH2) [3] = target: T2, hERG (KCNH2); assay: Inhibition of human ERG at 10 uM by patch clamp technique
Glucocorticoid receptor [4] = target: T1, Glucocorticoid receptor; assay: Binding affinity to human recombinant glucocorticoid receptor by fluorescence polarization assay
[5] = target: Voltage-gated inwardly rectifying potassium channel KCNH2 (Homo sapiens, UniProt Q12809); assay: Inhibition of human ERG by patch clamp technique
Glucocorticoid receptor [6] = target: T1, Glucocorticoid receptor; assay: Antagonist activity at glucocorticoid receptor in human primary hepatocytes assessed as inhibition of glucocorticoid-induced TAT activity; type: cell-based, Hepatocyte
Method in brief: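 Primary human hepatocytes stimulated with dexamethasone to induce tyrosine amino transferase (TAT) activity. Compounds were tested for their ability to block this dexamethasone effect as a measure of GR antagonism. They were also run without dexamethasone to check for TAT induction, a measure of GR agonism. Read-out was TAT activity, reported as K_i.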

Glucocorticoid receptor [7] = target: T3, Glucocorticoid receptor (Rattus norvegicus, UniProt P06536); assay: (§1) Antagonist activity at glucocorticoid receptor in rat primary hepatocytes assessed as inhibition of glucocorticoid-induced TAT activity; type: cell-based, Hepatocyte
T3 sequence (P06536 whole entry): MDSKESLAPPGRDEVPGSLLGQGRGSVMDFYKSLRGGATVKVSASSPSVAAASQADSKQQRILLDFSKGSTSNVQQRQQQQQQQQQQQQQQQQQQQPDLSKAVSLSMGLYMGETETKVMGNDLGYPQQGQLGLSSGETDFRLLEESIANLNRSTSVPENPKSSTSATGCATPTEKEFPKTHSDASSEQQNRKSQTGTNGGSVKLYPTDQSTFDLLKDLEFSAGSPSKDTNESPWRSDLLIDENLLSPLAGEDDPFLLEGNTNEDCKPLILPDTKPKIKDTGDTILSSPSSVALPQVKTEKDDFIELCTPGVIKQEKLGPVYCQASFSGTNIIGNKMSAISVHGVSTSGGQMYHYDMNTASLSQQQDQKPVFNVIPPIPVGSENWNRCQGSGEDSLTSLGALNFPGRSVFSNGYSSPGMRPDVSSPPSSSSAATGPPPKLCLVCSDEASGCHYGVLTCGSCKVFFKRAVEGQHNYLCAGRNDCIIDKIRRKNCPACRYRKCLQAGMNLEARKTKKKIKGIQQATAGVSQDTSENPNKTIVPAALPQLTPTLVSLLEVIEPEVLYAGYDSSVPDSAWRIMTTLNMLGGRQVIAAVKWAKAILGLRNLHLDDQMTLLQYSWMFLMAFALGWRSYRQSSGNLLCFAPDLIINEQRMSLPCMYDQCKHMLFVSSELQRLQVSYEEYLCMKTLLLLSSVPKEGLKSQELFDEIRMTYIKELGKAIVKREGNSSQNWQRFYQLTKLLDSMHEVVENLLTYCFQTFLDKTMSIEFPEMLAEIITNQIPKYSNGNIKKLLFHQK
Method in brief: (§2)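 Glucocorticoid receptor antagonism was measured as blockade of dexamethasone-induced tyrosine amino transferase (TAT) activity. Cells were rat H4IIEC3 cells or primary hepatocytes from rat or cynomolgus monkey, as the line specifies.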

[8] = Antagonist activity at glucocorticoid receptor in cynomolgus monkey primary hepatocytes assessed as inhibition of glucocorticoid-induced TAT activity; type: cell-based, Macaca fascicularis; conditions: hepatocyte; method in brief: as §2
Glucocorticoid receptor [9] = target: T3, Glucocorticoid receptor; assay: Agonist activity at glucocorticoid receptor in rat primary hepatocytes assessed as inhibition of glucocorticoid-induced TAT activity; type: cell-based, Hepatocyte
[10] = Agonist activity at glucocorticoid receptor in dog primary hepatocytes assessed as […] TAT activity; type: cell-based; conditions: Canis lupus familiaris, Hepatocyte
[11] = Oral bioavailability in rat at 5 mg/kg; type: ADME, organism-based; conditions: in vivo
Method in brief: (§3)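 Rat pharmacokinetics: oral dosing at 5 mg/kg in 10% DMSO in 0.5% aqueous methyl cellulose. Intravenous dosing at 1 mg/kg in 10% DMSO, 45% PEG400 and 45% propylene glycol. Plasma Cmax was taken after the oral dose and clearance after the iv dose, and oral bioavailability was derived.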

[12] = Cmax in rat at 5 mg/kg, po; type: ADME, organism-based; parameters: dose 5 mg/kg, route oral; conditions: in vivo; method in brief: as §3
[13] = Clearance in rat at 1 mg/kg, iv; type: ADME, organism-based; conditions: in vivo; method in brief: as §3
Rattus norvegicus [14] = assay: Reduction in olanzapine-induced weight gain in rat at 20 mg/kg, po bid administered for 21 days measured from day 4 of compound dosing; type: functional, organism-based
Rattus norvegicus [15] = assay: Reduction in cortisone-induced glucose level in rat at 30 mg/kg, po bid; type: functional, organism-based
Method in brief: (§4)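 Rats received cortisone 30 mg/kg sc once daily for six days. Test agent was given orally twice daily at 30 mg/kg. Glucose and insulin levels were compared with cortisone-only and no-cortisone controls, with mifepristone at the same oral regimen as positive control.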

Rattus norvegicus [16] = assay: Reduction in cortisone-induced insulin level in rat at 30 mg/kg, po bid; type: functional, organism-based; method in brief: as §4
[17] = target: T4, Glucocorticoid receptor (Rattus norvegicus) (UniProt P06536); assay: Antagonist activity at glucocorticoid receptor in rat primary hepatocytes assessed as inhibition of glucocorticoid-induced TAT activity relative to control; type: cell-based; conditions: Hepatocyte; method in brief: as §2
T4 sequence (whole entry): T3 sequence (P06536 whole entry)

Hepatocyte [18] = assay: Antagonist activity at glucocorticoid receptor in cynomolgus monkey primary hepatocytes assessed as inhibition of glucocorticoid-induced TAT activity relative to control; type: cell-based; conditions: Macaca fascicularis; method in brief: as §2
[19] = target: T4, Glucocorticoid receptor (Rattus norvegicus); assay: Agonist activity at glucocorticoid receptor in rat primary hepatocytes assessed as inhibition of glucocorticoid-induced TAT activity relative to control; type: cell-based; conditions: Hepatocyte
Hepatocyte [20] = assay: Agonist activity at glucocorticoid receptor in dog primary hepatocytes assessed as […] TAT activity relative to control; type: cell-based; conditions: Canis lupus familiaris
[21] = target: T4, Glucocorticoid receptor (Rattus norvegicus); assay: as §1; type: cell-based; conditions: Hepatocyte; method in brief: as §2
Glucocorticoid receptor [22] = target: T3, Glucocorticoid receptor; assay: Antagonist activity at glucocorticoid receptor in rat H4IIEC3 cells assessed as glucocorticoid-induced TAT activity; type: cell-based; method in brief: as §2

T2 sequence (Q12809 whole entry): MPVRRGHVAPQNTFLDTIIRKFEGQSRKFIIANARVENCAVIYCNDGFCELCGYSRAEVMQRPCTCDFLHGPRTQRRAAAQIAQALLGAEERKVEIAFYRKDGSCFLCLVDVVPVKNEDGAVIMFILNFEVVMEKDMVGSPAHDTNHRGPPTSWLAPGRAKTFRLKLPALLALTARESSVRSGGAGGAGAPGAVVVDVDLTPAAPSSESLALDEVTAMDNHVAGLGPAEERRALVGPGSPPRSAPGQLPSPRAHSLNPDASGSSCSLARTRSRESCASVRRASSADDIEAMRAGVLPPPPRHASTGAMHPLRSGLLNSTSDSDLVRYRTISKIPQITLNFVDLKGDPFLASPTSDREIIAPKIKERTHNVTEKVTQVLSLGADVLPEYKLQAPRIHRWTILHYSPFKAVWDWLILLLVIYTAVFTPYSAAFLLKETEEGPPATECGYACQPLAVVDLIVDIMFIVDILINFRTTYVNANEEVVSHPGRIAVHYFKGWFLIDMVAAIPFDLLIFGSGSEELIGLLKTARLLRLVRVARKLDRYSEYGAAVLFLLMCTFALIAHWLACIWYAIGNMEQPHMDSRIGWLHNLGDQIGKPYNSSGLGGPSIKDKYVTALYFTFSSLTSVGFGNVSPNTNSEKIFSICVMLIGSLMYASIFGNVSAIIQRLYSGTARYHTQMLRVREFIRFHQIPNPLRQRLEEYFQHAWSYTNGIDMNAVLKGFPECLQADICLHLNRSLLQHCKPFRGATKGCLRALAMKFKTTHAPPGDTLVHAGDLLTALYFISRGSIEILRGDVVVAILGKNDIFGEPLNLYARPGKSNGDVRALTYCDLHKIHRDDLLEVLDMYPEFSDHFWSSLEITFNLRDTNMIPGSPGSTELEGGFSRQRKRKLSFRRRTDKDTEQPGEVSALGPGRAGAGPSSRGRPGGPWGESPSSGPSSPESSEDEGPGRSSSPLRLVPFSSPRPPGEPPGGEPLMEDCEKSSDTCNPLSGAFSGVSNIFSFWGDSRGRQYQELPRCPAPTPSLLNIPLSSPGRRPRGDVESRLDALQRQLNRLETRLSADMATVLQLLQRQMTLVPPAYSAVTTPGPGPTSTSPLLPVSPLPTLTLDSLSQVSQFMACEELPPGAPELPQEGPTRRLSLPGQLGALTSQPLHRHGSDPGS
Chain of Voltage-gated inwardly rectifying potassium channel KCNH2 (Q12809 whole entry): as above

SMILES	Ki (Glucocorticoid receptor [1])	inhibition at 1 µM (hERG (KCNH2) [2])	inhibition at 10 µM (hERG (KCNH2) [3])	Ki (Glucocorticoid receptor [4])	other results
Cc1ccccc1S(=O)(=O)N1CCC2=Cc3c(cnn3-c3ccc(F)cc3)C[C@]2(C(=O)c2ccccn2)C1	0.0185 µM	26%	45%	0.00021 µM	
O=C(c1cncs1)[C@]12Cc3cnn(-c4ccc(F)cc4)c3C=C1CCN(S(=O)(=O)c1ccc(C(F)(F)F)cc1)C2	0.26 µM			0.00033 µM	
O=C(c1ccccn1)[C@]12Cc3cnn(-c4ccc(F)cc4)c3C=C1CCN(S(=O)(=O)c1ccc(F)cc1)C2	0.016 µM			0.00013 µM	
O=C(c1nccs1)[C@]12Cc3cnn(-c4ccc(F)cc4)c3C=C1CCN(S(=O)(=O)c1ccc(C(F)(F)F)cc1)C2	0.018 µM			0.00023 µM	
O=C(c1ncc[nH]1)[C@]12Cc3cnn(-c4ccc(F)cc4)c3C=C1CCN(S(=O)(=O)c1ccc(C(F)(F)F)cc1)C2	0.052 µM			0.00047 µM	
Cc1ccc(S(=O)(=O)N2CCC3=Cc4c(cnn4-c4ccc(F)cc4)C[C@]3(C(=O)c3ccccn3)C2)cc1	0.0045 µM	34%	59%	0.00022 µM	
N#Cc1cccc(S(=O)(=O)N2CCC3=Cc4c(cnn4-c4ccc(F)cc4)C[C@]3(C(=O)c3ccccn3)C2)c1	0.015 µM	27%	42%	0.00014 µM	
O=C(c1ccccn1)[C@]12Cc3cnn(-c4ccc(F)cc4)c3C=C1CCN(S(=O)(=O)c1ccc(C(F)(F)F)cc1)C2 [DAZUCORILANT]				0.00016 µM	IC50 [5]: 5 µM; Ki (Glucocorticoid receptor [6]): 0.1 µM; Ki (Glucocorticoid receptor [7]): 0.013 µM; Ki [8]: 0.765 µM; EC50 (Glucocorticoid receptor [9]): 0.28 µM; EC50 [10]: 1.6 µM; bioavailability [11]: 31%; Cmax [12]: 375 ng/mL; clearance [13]: 11 mL/min/kg; Activity (Rattus norvegicus [14]): Active; Activity (Rattus norvegicus [15]): Active; Activity (Rattus norvegicus [16]): inactive; Imax [17]: 62%; Imax (Hepatocyte [18]): 100%; Emax [19]: 51%; Emax (Hepatocyte [20]): 110%
O=C(c1ccccn1)[C@]12Cc3cnn(-c4ccc(F)cc4)c3C=C1CCN(S(=O)(=O)c1ccc(Cl)c(Cl)c1)C2	0.014 µM	7%	16%	0.00064 µM	IC50 [5]: > 10 µM; Efficacy [21]: 74%; Ki (Glucocorticoid receptor [7]): 0.15 µM; Cmax [12]: 437 ng/mL; Ki (Glucocorticoid receptor [22]): 0.0085 µM; Activity (Rattus norvegicus [15]): Active; Activity (Rattus norvegicus [16]): Active
O=C(c1cccs1)[C@]12Cc3cnn(-c4ccc(F)cc4)c3C=C1CCN(S(=O)(=O)c1ccc(C(F)(F)F)cc1)C2	0.027 µM			0.00041 µM	
O=C(c1ccco1)[C@]12Cc3cnn(-c4ccc(F)cc4)c3C=C1CCN(S(=O)(=O)c1ccc(C(F)(F)F)cc1)C2	0.031 µM			0.00017 µM	
O=C(c1ccccn1)[C@]12Cc3cnn(-c4ccc(F)cc4)c3C=C1CCN(S(=O)(=O)c1cccc(Cl)c1)C2	0.011 µM	14%	35%	0.00025 µM	Cmax [12]: 112 ng/mL; clearance [13]: 70 mL/min/kg
